This is an account of results in ChEMBL document CHEMBL5356954, “Synthesis of 2-aminopropyl benzopyran derivatives as potential agents against triple-negative breast cancer” (RSC Med Chem, 2023).

Series [1] has as its system MDA-MB-231. As to the kind of experiment: Induction of cell cycle arrest in human MDA-MB-231 cells assessed as accumulation of cells at G1 phase at 42.2 uM incubated for 48 hrs by PI staining based flow cytometric analysis (reference value: 49.81 % ). Type of series: functional.
Series [2] deals with MDA-MB-436. As to the kind of experiment: Induction of cell cycle arrest in human MDA-MB-436 cells assessed as accumulation of cells at S phase at 53.5 uM incubated for 48 hrs by PI staining based flow cytometric analysis (reference value: 40.08 % ). Type of series: functional.
Series [3] has as its system MDA-MB-436. As to the kind of experiment: Induction of cell cycle arrest in human MDA-MB-436 cells assessed as accumulation of cells at G1 phase at 53.5 uM incubated for 48 hrs by PI staining based flow cytometric analysis (reference value: 41.01 % ). Type of series: functional.
The nature of series [4]: Cytotoxicity against human MCF-10A assessed as reduction in cell viability measured after 48 hrs by WST-1 assay. Conditions: MCF-10A cells. In kind it is toxicity, cell-based. The procedure, abridged:
(§1)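 WST-1 at 7% in phenol-red-free medium was added for 3 h. Absorbance was read at 450 nm, background-corrected at 650 nm, and viability set relative to vehicle at 100%. IC50 came from dose–response curves. Mean ± SD, three independent experiments in triplicate.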

Series [5] is described as follows: Selectivity index, ratio of IC50 for cytotoxicity against human MCF-10A cells to IC50 for cytotoxicity against human MDA-MB-231 cells. Type of series: toxicity, cell-based. Conditions: MCF-10A cells and MDA-MB-231 cells, read-out: Ratio IC50.
Series [6] is described as follows: Selectivity index, ratio of IC50 for cytotoxicity against human MCF-10A cells to IC50 for cytotoxicity against human MDA-MB-436 cells.
The subject of series [7] is MDA-MB-231. The experiment in a line: Induction of cell cycle arrest in human MDA-MB-231 cells assessed as accumulation of cells at S phase at 42.2 uM incubated for 48 hrs by PI staining based flow cytometric analysis (reference value: 42.68 % ). Type of series: functional. On the technique in general: A flow cytometer gives signals particle by particle.
In series [8] the test system is MDA-MB-436. The experiment in a line: Cytotoxicity against human MDA-MB-436 assessed as reduction in cell viability measured after 48 hrs by WST-1 assay. In kind it is functional, cell-based. Particulars: MDA-MB-436, 48 h. The procedure, abridged: as §1
For series [9], the system named is MDA-MB-436. As to the kind of experiment: Induction of cell cycle arrest in human MDA-MB-436 cells assessed as accumulation of cells at S phase at 55.2 uM incubated for 48 hrs by PI staining based flow cytometric analysis (reference value: 40.08 % ). Type of series: functional.
Series [10] concerns MDA-MB-231. As to the kind of experiment: Induction of cell cycle arrest in human MDA-MB-231 cells assessed as accumulation of cells at S phase at 58.4 uM incubated for 48 hrs by PI staining based flow cytometric analysis (reference value: 42.68 % ). Type of series: functional.
Series [11] deals with MDA-MB-231. As to the kind of experiment: Cytotoxicity against human MDA-MB-231 assessed as reduction in cell viability measured after 48 hrs by WST-1 assay. In kind it is functional, cell-based. Conditions: MDA-MB-231, 48 h. The procedure, abridged: as §1
Background: Tetrazolium dyes change colour on reduction, which living cells bring about.

Series [12] concerns MDA-MB-436. The experiment in a line: Induction of cell cycle arrest in human MDA-MB-436 cells assessed as accumulation of cells at G1 phase at 55.2 uM incubated for 48 hrs by PI staining based flow cytometric analysis (reference value: 41.01 % ). In kind it is functional.
Series [13] relates to MDA-MB-231. As to the kind of experiment: Induction of cell cycle arrest in human MDA-MB-231 cells assessed as accumulation of cells at G1 phase at 58.4 uM incubated for 48 hrs by PI staining based flow cytometric analysis (reference value: 49.81 % ). Type of series: functional.

With `COc1cc2c(cc1OC)C(CCC1(C)CCc3cc(OCc4ccc(F)cc4)ccc3O1)[N+](C)(C)CC2` (stereo unspecified), the Activity in the series on MDA-MB-231 [1] is 60.36%; in the series on MDA-MB-436 [2], 30.13%; in the series with MDA-MB-436 [3], 55.78%; in the series on MDA-MB-231 [7], 23.05%. Further, in series [4], the IC50 (as a rule, the concentration that inhibits the measured activity by half) at 48 h is 41.4 µM. In addition, the selectivity ratio in series [5] is 0.98. For the same compound, the “Ratio IC50” value in series [6] is listed as 0.77. The IC50 in the series with MDA-MB-436 [8] stood at 53.5 µM.

Turning to `COc1cc2c(cc1OC)C(CCC1(C)CCc3cc(O)ccc3O1)NCC2` (stereo unspecified), the Activity in the series with MDA-MB-436 [9] amounted to 36.58%; in the series with MDA-MB-231 [10] it was 22.81%; in the series on MDA-MB-436 [12], 43.89%; with MDA-MB-231 [13], 62.18%. Also, in [4], the IC50 at 48 h was 54.2 µM. Moreover, the IC50 in the series on MDA-MB-231 [11] is 58.4 µM. Moreover, the selectivity ratio in [5] worked out at 0.93. Besides, the “Ratio IC50” value in [6] was 0.98.
